The subject of one assay is BALB/c mice. Briefly: Serum antibody ELISA after immunization with antigen-pulsed dendritic cells. The note with it: after first booster; mimotope-pulsed DCs i.p.; sera diluted 1:200. The format is in vivo, mouse. The method, boiled down:
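Female BALB/c mice, 5–7 weeks old. Bone-marrow DCs pulsed with peptide antigen (1 μM) on day 6, matured with PGE₂ (10⁻⁷M) plus LPS (2 μg/ml) for 24h from day 7, washed on day 9. 5 × 10⁵ DCs in DPBS given i.p., with i.p. boosts of fresh pulsed DCs without adjuvant at days 14 and 28. Controls received DCs or DPBS. Sera diluted 1:200 and tested by ELISA.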
(In general: An ELISA detects its analyte on a solid surface through an enzyme-linked reagent.)

For assay [1], the system named is C. albicans SC5314 (disseminated candidiasis in BALB/c mice). Briefly: Active vaccination. Particulars: mimotope-pulsed DCs; lethal i.v. challenge; extended observation. The format is in vivo, Candida albicans.

Regarding HYKTYGGYW [PS31], the “Antibody ELISA titers in immune sera against the mimotope” value (“Antibody ELISA titers in immune sera” for short) with BALB/c mice is given as “highest”. For the sequence SWYEGLRLI [PS55], the “Protection against disseminated candidiasis (mimotope vaccination)” value in assay [1] is reported as “neither of the two other mimotopes PS55 or PS76 induced protection”. On to SYLTTGGFW [PS28], for which the “Antibody ELISA titers in immune sera” value with BALB/c mice is reported as “highest”.

For WVPPGSWYL [PS2], in the assay on BALB/c mice, the “Antibody ELISA titers in immune sera” value is reported as “highest”. For YRQFVTGFW [PS76], the “Protection against disseminated candidiasis (mimotope vaccination)” value in assay [1] was “neither of the two other mimotopes PS55 or PS76 induced protection”.

These data come from article PMC6497404 (Vaccine, 2019).
